According to ChEMBL document CHEMBL4266040, “Structure-Based Engineering of Irreversible Inhibitors against Histone Lysine Demethylase KDM5A” (J Med Chem, 2018):
The source made the active and inactive calls. The rule behind the calls is not given here.

Key:
[1] = molecular target: T1, Lysine-specific demethylase 4A (Homo sapiens, UniProt O75164); experiment: Inhibition of KDM4A (1 to 350 residues) (unknown origin) using H3 ( 1 to 15 residues) K9me3 as substrate preincubated for 15 min followed by substrate addition measured after 15 mins by FDH-coupled demethylase assay
T1 sequence (O75164 whole entry): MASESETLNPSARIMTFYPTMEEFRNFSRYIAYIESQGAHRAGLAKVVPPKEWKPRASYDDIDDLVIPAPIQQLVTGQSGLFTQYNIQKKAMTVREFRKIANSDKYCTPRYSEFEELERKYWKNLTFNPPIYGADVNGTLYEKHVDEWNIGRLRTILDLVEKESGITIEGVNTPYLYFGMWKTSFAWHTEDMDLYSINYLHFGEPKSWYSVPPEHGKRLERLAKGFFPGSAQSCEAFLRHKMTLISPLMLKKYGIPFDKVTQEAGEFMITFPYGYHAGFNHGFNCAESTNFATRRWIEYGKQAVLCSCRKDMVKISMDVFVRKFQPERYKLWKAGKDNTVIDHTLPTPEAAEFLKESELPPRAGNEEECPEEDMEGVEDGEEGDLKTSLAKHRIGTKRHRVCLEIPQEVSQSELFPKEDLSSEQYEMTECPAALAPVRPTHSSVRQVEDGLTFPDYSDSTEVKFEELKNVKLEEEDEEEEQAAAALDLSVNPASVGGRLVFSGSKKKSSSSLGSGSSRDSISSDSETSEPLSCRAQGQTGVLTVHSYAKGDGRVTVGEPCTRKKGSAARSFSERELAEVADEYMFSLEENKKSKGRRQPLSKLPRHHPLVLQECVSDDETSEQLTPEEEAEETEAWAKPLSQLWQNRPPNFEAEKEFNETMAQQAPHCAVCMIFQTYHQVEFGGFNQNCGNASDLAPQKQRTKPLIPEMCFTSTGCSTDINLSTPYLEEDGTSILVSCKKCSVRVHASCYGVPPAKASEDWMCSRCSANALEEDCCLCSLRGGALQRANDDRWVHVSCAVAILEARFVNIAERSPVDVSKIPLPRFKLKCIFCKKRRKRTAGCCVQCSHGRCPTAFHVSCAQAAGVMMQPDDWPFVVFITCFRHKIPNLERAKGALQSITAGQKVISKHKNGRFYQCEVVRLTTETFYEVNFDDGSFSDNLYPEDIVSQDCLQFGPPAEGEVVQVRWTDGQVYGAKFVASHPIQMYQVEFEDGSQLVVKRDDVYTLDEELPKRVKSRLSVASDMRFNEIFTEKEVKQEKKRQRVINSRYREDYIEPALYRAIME

[2] = molecular target: T2, Lysine-specific demethylase 5A (Homo sapiens, UniProt P29375); experiment: Inhibition of KDM5A ARID/PhD1 domain deletion mutant (1 to 739 residues) (unknown origin) using H3 ( 1 to 24 residues) K4me3 as substrate preincubated for 15 min followed by substrate addition measured after 15 mins by FDH-coupled demethylase assay
[3] = molecular target: Lysine-specific demethylase 6A (Homo sapiens, UniProt O15550); experiment: Inhibition of KDM6A (880 to 1401 residues) (unknown origin) using H3 ( 21 to 44 residues) K27me3 as substrate preincubated for 15 min followed by substrate addition measured after 15 mins by FDH-coupled demethylase assay
[4] = molecular target: T2, Lysine-specific demethylase 5A; experiment: Binding affinity to KDM5A ARID/PhD1 domain deletion mutant (1 to 588 residues) (unknown origin) by ITC assay
Homo sapiens [5] = species on record: Homo sapiens; experiment: Selectivity ratio of IC50 for KDM4A (1 to 350 residues) (unknown origin) to IC50 for KDM5A ARID/PhD1 domain deletion mutant (1 to 739 residues) (unknown origin)
Homo sapiens [6] = species on record: Homo sapiens; experiment: Selectivity ratio of IC50 for KDM5A ARID/PhD1 domain deletion mutant (1 to 739 residues) (unknown origin) to IC50 for KDM6A (880 to 1401 residues) (unknown origin)
[7] = molecular target: T2, Lysine-specific demethylase 5A; experiment: Inhibition of KDM5A in human MCF7 cells assessed as effect on H3K4me3 methylation levels at 1 to 10 uM after 30 hrs by Western blot analysis; type: cell-based
Summary of the method: (§1)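 MCF7 breast cancer cells were exposed to compound, with a 0.1% DMSO control, for 30 or 48 h. Total cell lysates were then probed by Western blot with antibodies to histone methylation marks.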

[8] = molecular target: T2, Lysine-specific demethylase 5A; experiment: Inhibition of KDM5A in human MCF7 cells assessed as effect on H3K27me3 methylation levels at 1 to 10 uM after 30 hrs by Western blot analysis; type: cell-based; summary of the method: as §1
[9] = Effective permeability of the compound at pH 7.4 by PAMPA; type: ADME
Summary of the method: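 PAMPA with a lipid/dodecane artificial membrane and pH 7.4 buffer in donor and acceptor wells. Compounds diluted from 10 mM DMSO stock to 0.05 mM final, 0.5% DMSO. Donor stirred during a 30 min permeation at room temperature. Donor and acceptor concentrations read by UV. Permeability given in 10−6 cm s−1: >100 high, 10–100 moderate, <10 low.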

BT-474 = experiment: Growth inhibition of human BT474 cells at 0.11 to 3.5 uM measured every 4 hrs for 300 hrs by IncuCyte live cell imaging method; type: functional, cell-based
Summary of the method: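 BT474 cells grown with compound; percent confluence tracked by IncuCyte live-cell imaging every 4 h over 300 h.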

[10] = Metabolic stability in human BT474 cell culture media assessed as parent compound remaining at 10 uM after 24 hrs by LC-MS/MS analysis; type: physicochemical; details: read-out: Stability
[11] = molecular target: T1, Lysine-specific demethylase 4A; experiment: Irreversible inhibition of recombinant KDM4A (1 to 350 residues) (unknown origin) expressed in Escherichia coli using H3 (1 to 21 residues) K9me3 as substrate preincubated for 10 mins followed by substrate/alphaKG/(NH4)2Fe(SO4)2 addition measured after 1 hr by alphaLISA assay
Summary of the method: (§2)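 AlphaLISA using antibody to H3K4 (KDM5B) or H3K9 (KDM4A) methylation to detect demethylation of enzyme-specific histone peptides. Both enzymes are recombinant catalytic domains from E. coli, tested at the same enzyme concentration.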

Homo sapiens [12] = species on record: Homo sapiens; experiment: Selectivity ratio of IC50 for recombinant KDM4A (1 to 350 residues) (unknown origin) to IC50 for recombinant KDM5B ARID/PhD1 domain deletion (1 to 755 residues) (unknown origin); summary of the method: as §2

Sequence of Lysine-specific demethylase 6A (O15550 whole entry, the tested form may be a part): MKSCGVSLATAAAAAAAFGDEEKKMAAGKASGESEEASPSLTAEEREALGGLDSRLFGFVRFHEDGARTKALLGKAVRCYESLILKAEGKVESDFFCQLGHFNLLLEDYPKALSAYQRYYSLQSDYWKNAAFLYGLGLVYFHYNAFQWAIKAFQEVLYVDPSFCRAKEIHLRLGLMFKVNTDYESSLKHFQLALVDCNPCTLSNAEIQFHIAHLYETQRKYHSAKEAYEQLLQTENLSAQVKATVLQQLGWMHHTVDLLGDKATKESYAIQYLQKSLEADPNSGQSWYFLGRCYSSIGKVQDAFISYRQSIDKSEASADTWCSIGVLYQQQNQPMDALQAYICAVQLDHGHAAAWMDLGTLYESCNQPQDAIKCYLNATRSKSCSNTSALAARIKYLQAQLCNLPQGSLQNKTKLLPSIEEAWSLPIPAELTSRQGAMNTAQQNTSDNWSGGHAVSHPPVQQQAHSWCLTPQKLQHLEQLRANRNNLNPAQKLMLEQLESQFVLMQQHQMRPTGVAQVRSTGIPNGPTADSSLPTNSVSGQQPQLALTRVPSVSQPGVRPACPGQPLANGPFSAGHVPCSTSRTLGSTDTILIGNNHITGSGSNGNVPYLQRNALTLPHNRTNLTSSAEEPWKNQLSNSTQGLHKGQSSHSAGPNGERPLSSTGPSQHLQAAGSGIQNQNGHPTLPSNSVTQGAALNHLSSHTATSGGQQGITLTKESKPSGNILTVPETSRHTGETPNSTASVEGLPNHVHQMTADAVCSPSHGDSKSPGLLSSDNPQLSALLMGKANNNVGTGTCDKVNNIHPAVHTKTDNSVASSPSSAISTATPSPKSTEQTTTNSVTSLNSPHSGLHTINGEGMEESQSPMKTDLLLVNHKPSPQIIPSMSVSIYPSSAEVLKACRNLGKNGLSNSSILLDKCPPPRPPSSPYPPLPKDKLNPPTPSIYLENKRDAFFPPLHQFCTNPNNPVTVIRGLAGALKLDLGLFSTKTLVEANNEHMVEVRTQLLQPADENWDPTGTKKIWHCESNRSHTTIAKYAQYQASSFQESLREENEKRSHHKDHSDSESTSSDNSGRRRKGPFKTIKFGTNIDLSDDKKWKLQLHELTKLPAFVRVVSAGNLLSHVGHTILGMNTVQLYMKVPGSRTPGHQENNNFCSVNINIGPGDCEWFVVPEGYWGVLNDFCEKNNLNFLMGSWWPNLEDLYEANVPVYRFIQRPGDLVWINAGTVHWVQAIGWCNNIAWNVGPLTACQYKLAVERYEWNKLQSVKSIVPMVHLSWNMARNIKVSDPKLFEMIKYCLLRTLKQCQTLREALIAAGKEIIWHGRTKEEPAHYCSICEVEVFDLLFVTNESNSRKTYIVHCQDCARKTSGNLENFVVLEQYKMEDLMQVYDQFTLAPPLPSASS
T2 sequence (P29375 whole entry, the tested form may be a part): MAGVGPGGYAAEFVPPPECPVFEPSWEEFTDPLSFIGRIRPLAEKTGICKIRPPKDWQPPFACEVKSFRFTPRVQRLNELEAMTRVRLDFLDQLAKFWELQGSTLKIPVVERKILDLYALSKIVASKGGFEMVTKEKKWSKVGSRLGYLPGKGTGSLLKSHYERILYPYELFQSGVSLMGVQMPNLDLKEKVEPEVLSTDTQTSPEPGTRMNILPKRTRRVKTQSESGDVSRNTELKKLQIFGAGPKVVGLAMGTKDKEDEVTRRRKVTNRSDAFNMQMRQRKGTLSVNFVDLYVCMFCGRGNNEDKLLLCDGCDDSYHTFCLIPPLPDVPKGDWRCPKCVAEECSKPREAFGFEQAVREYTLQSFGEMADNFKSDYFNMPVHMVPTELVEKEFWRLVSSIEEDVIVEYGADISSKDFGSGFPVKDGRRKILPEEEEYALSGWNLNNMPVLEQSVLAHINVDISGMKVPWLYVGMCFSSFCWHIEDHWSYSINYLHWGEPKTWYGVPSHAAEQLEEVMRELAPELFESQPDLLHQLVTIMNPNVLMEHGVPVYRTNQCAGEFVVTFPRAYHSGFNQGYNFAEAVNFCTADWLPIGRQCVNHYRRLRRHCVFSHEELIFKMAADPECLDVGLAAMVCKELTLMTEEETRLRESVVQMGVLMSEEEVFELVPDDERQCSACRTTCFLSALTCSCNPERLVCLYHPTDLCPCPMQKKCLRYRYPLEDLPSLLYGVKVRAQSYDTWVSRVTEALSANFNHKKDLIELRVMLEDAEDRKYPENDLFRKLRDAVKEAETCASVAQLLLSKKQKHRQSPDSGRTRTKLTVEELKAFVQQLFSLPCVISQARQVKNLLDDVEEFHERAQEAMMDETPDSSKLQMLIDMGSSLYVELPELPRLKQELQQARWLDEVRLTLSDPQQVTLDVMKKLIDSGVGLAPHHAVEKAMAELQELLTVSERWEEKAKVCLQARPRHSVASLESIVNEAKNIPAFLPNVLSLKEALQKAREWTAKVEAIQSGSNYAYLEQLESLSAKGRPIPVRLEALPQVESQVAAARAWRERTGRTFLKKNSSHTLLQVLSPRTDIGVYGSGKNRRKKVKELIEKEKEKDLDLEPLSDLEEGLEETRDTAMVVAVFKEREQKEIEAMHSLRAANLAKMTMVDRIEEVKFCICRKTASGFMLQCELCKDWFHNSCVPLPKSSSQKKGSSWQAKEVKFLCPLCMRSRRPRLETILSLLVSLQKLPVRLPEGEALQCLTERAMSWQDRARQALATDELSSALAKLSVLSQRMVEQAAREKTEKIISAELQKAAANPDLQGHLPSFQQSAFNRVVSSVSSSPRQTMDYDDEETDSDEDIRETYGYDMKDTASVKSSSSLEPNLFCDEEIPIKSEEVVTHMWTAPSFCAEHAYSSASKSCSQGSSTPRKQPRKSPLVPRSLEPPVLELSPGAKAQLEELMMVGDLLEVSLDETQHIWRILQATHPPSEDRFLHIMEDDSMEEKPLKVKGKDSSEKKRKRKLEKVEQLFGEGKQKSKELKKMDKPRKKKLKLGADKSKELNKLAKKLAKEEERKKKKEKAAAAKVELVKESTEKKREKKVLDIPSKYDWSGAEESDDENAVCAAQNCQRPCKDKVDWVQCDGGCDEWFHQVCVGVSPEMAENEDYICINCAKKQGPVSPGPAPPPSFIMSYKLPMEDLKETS

Structure (SMILES) | IC50 [1] | IC50 [2] | IC50 [3] | Kd [4] | Ratio IC50 (Homo sapiens [5]) | Ratio IC50 (Homo sapiens [6]) | also measured
O=C(O)CCNc1cc(N2CCc3ccccc3CC2)nc(-c2ccccn2)n1 | 400 µM | 110 µM | 69 µM | 12 µM | 3.2 to 3.6 | 1.5 to 1.8 | 
CCOC(=O)CCNc1cc(N2CCc3ccccc3CC2)nc(-c2ccccn2)n1 |  |  |  |  |  |  | inhibition [7]: Active; inhibition [8]: Active
CC(C)OC(=O)c1ccnc2cc(C(OCCN3CCCCC3)c3cccc(N)c3)sc12 (configuration not stated) |  |  |  |  |  |  | Peff [9]: 1018 ×10⁻⁶ cm/s; growth inhibition (GI) (BT-474): Active; remaining at 24 h, 10 µM [10]: 75%
CN1CCCC1CCOC(c1cc2nccc(C(=O)O)c2[nH]1)c1ccccc1Cl (configuration not stated) |  |  |  | 0.15 µM |  |  | 
CN1CCCC1CCOC(c1cc2nccc(C(=O)O)c2s1)c1ccccc1Cl (configuration not stated) |  |  |  | 0.26 µM |  |  | IC50 [11]: 2.2 µM; Ratio IC50 (Homo sapiens [12]): 7

Further lines, with some results ahead:

IC50 [1] | IC50 [2] | IC50 [3] | Kd [4] | Ratio IC50 (Homo sapiens [5]) | Ratio IC50 (Homo sapiens [6]) | Structure (SMILES) | also measured
290 µM | 83 µM | 55 µM | 9 µM | 3.2 to 3.6 | 1.5 to 1.8 | C=CS(=O)(=O)N1CCCN(c2cc(NCCC(=O)O)nc(-c3ccccn3)n2)CC1 | 
230 µM | 71 µM | 39 µM | 6 µM | 3.2 to 3.6 | 1.5 to 1.8 | C=CC(=O)N1CCCN(c2cc(NCCC(=O)O)nc(-c3ccccn3)n2)CC1 | 
